pIC50: −log10 of the molar value.

The subject of one assay is WI-38. Kind of assay: Cytotoxicity against human WI38 cells assessed as reduction in cell viability incubated for 96 hrs by MTT assay. The assay is classed as cell-based. To be noted: WI-38, 96 h. A digest of the protocol:
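WI 38 cells were grown in DMEM with 2 mM L-glutamine, 1× nonessential amino acids, 1% penicillin–streptomycin and 15% FBS at 37 °C, 5% CO2. Cells were plated at 5000–20 000 per well, then 24 h later dosed in triplicate and exposed continuously for 96 h. Read-out was MTT absorbance at 570 nm, with IC50 from dose–response analysis.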
A general note: Tetrazolium assays rely on reduction of a dye to a coloured formazan, in cell work by metabolically active cells.

The next assay concerns MIA PaCa-2. Kind of assay: Cytotoxicity against human MIAPaCa2 cells assessed as reduction in cell viability incubated for 96 hrs by MTT assay. The assay is classed as functional, cell-based. To be noted: MIA PaCa-2, 96 h. A digest of the protocol: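 Pancreatic adenocarcinoma MIA PaCa2 cells were cultured in DMEM plus 2 mM L-glutamine and 10% FBS at 37 °C, 5% CO2. Cells were seeded at 5000–20 000 per well and rested 24 h, then dosed in triplicate for 96 h continuous exposure, with doxorubicin as positive control. Read-out was MTT absorbance at 570 nm; IC50 was derived by dose–response analysis.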

Another assay concerns HeLa. Description: Cytotoxicity against human HeLa cells assessed as reduction in cell viability incubated for 96 hrs by MTT assay. The format is functional, cell-based. In outline: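 HeLa monolayers kept in DMEM with 10% v/v FBS and 2 mM L-glutamine at 37 °C under humidified 5% CO2. Cells were seeded at 5000–20 000 per well and preincubated 24 h. Compound was added in triplicate, with doxorubicin as positive control. After 96 h continuous exposure, viability was read by MTT absorbance at 570 nm. IC50 came from dose–response analysis.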

The next assay relates to MDA-MB-231. Kind of assay: Cytotoxicity against human MDA-MB-231 cells assessed as reduction in cell viability incubated for 96 hrs by MTT assay. The assay is classed as functional, cell-based. To be noted: MDA-MB-231, 96 h. In outline: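 Triple-negative breast line MDA MB231 was grown as monolayer at 37 °C under humidified 5% CO2 and plated at 5000–20 000 cells/well depending on line. After 24 h, compound was added in triplicate, with doxorubicin as positive control. Cells were exposed continuously for 96 h, then MTT colorimetry read at 570 nm. IC50 came from dose–response fitting.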

Another assay relates to NCI-H1975. Description: Cytotoxicity against human NCI-H1975 cells assessed as reduction in cell viability incubated for 96 hrs by MTT assay. To be noted: NCI-H1975, 96 h. The format is functional, cell-based. In outline:
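NSCLC NCI H1975 cells were maintained in RPMI 1640 with 10% v/v FBS and 1% penicillin–streptomycin at 37 °C, humidified 5% CO2. Cells were seeded at 5000–20 000 per well, given 24 h, then dosed in triplicate for 96 h with doxorubicin as positive control. Viability was measured by MTT at 570 nm, and IC50 was obtained from dose–response curves.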

On to `COc1cc(O)c2c(c1)C(=O)C1=C(COC(C)(O)C1)C2=O` (stereo not given), for which the negative-log IC50 (pIC50) is 4.26 in the assay on WI-38; 4.69 with MIA PaCa-2; 4.99 with HeLa; 4.51 in the assay with MDA-MB-231; 4.56 with NCI-H1975.

`COc1cc(O)cc2c1C(=O)c1cnc(C)cc1C2=O`: the pIC50 with WI-38 is 5.23; with MIA PaCa-2 it was 6.01; with HeLa, 6.02; in the assay on MDA-MB-231, 5.82; in the assay on NCI-H1975 it was 6.21.

In the case of `COc1c(O)cc(O)c2c1C(=O)c1cc(C)ncc1C2=O`, the negative-log IC50 (pIC50) in the assay with WI-38 is 5.19; in the assay on MIA PaCa-2 it was 6.19; with HeLa it was 6.15; in the assay with MDA-MB-231, 6.14; in the assay with NCI-H1975, 6.47.

As for `COc1cccc2c1C(=O)c1c(O)c3c(c(O)c1C2=O)C[C@@](O)(C(=O)CO)C[C@@H]3O[C@H]1C[C@H](N)[C@H](O)[C@H](C)O1` [DOXORUBICIN], the negative-log IC50 (pIC50) with WI-38 was 6.46; with MIA PaCa-2, 7.40; with HeLa it was 7.30; in the assay with MDA-MB-231, 7.15; in the assay on NCI-H1975, 7.52.

One may read the pIC50 as the IC50 on a negative log10 scale, so that one unit is a factor of ten.
